m-calpain inh: blocks pig calpain II enzyme activity; inhibition, % at 16 µM; AID 1236; purified calpain II, fluorogenic peptide substrate, 30 min; hit rate 0.37% among 220,000;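 active means inhibition above about 50%, limit read from the data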
Rad51 HR inh: Rad51 (human) homologous recombination inhibition; hRad51 DNA strand exchange, fluorescence dequenching; inhibition, % at 10 µM; hit rate 0.085% among 200,000;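 active means inhibition above 40% at the single screening dose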;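 further: 0% = DMSO control wells and 100% = blanks with heterologous ssDNA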
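Material: human Rad51–ssDNA filaments; Probe or stimulus: labelled 47-mer dsDNA for strand exchange; Doses: single 10 µM dose; Incubation: 37 °C 15-min filament assembly, 30-min compound preincubation, 15-min exchange; Technique: FRET fluorescence dequenching, excitation 485 nm, emission 520 nm; Measure: Fluorescence-based percent inhibition, control- and blank-normalised; Benchmarks: plate control and blank wells.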
PMI act satM6P: PMI (human) activation, high substrate; P34949; AID 1216; hit rate 0.34% among 190,000; coupled PMI enzyme assay, resazurin fluorescence, 20 min; hits give high values; 1 = untreated enzyme, 0 = substrate-free blank; activation factor at 20 µM;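 active means activation factor of 2 or more at 20 µM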
Target sequence (P34949 whole entry, looked up): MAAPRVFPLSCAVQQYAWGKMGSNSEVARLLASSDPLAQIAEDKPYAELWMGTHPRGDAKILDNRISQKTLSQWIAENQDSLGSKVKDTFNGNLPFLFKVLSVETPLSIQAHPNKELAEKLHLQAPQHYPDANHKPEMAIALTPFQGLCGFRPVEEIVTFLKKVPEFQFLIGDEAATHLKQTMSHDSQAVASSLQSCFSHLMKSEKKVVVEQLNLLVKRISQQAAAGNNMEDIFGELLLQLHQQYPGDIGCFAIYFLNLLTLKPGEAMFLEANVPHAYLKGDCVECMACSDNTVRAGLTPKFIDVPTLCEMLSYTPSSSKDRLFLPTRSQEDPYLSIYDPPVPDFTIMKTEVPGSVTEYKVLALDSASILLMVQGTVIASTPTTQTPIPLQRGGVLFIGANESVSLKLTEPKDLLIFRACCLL
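Test system: human phosphomannose isomerase with PGI, G6PDH, diaphorase coupling enzymes / Doses: 20 µM compound, 1% DMSO / Times: enzyme reaction with compound 20 min at room temperature / Measured by: Diaphorase-driven resazurin-to-resorufin fluorescence, excitation 544, emission 590 nm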
PMI act: phosphomannose isomerase (human) activation; P34949; purified human PMI, coupled resazurin fluorescence, 20 min; hits give high values; 1 = vehicle control, 0 substrate-free wells; activation factor at 20 µM; hit rate 0.005% among 190,000;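 active means activation factor of 2 or more at 20 µM, relative to plate controls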
Lmaj promast: inhibitors of Leishmania major promastigote growth. Leishmania major promastigotes, resazurin fluorescence viability. hit rate 9% among 200,000. inhibition, % at 10 µM; in the data active means inhibition above about 50%;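 further: promastigotes grown with compound for 44 hours at 28 °C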
WT yeast gro inh: growth inhibition of WT yeast, mitochondrial fusion screen. inhibition, % at 10 µM. mitochondrial fusion phenotypic screen, WT strain. hit rate 2.1% among 190,000; in the data active means inhibition above about 58%; tested in S. cerevisiae
Numbers without * were called inactive; i = inactive; · = no result shown. Sampled rows, rich in hits. Any-hit rate of the full collection: about 9.8%.

SMILES	m-calpain inh	Rad51 HR inh	PMI act satM6P	PMI act	Lmaj promast	WT yeast gro inh
Cn1ncc([N+](=O)[O-])c1C(=O)Nc1ccc(C2CCCCC2)cc1	24	-3	1	1	-11	13
CCOC(=O)c1c(C)oc2c1c(C(c1ccncc1)N1CCOCC1)c(O)c1ccccc12 (stereo not drawn)	-113	-4	0.9	0.8	73*	32
COc1ccc(CNC(=O)CN(Cc2ccccc2)S(=O)(=O)c2ccc(Cl)cc2)cc1	20	7	1	0.9	98*	2
COc1ccc(NS(=O)(=O)c2cccc(N/C(=N\S(=O)(=O)c3ccccc3)c3ccc(F)cc3)c2)cc1	-31	-5	0.8	0.8	76*	-22
COc1cc(CCC(=O)N2CCN(c3ncccn3)CC2)cc(OC)c1OC	15	-7	1	1.1	2	3
CCOC(=O)N1CCN(CC(O)c2ccc3c(c2)CCN3)CC1 (stereo not drawn)	6	1	1	0.9	1	-1
O=c1cc(N=Nc2ccc(Cl)cc2)[nH]c(=O)[nH]1	-15	2	·	·	·	·
CCCc1c(C(=O)Nc2cc(C)on2)cnn1-c1ccccc1	4	14	·	·	·	·
CCC(=O)c1ccc(OCC(O)CN2CCN(c3ccc(F)cc3)CC2)cc1 (stereo not drawn)	-28	-7	1	0.9	-4	8
C/C(=C\c1ccccc1)C(=O)NCCc1ccccc1	13	-2	0.9	0.9	-3	-6
COC(=O)c1ccc(CNC(=O)COC(=O)COc2ccc(OC)cc2)cc1	-24	-4	0.9	1	-8	-10
Cc1ccc(OCCCCN2CCCC(C)C2)c([N+](=O)[O-])c1 (stereo not drawn)	3	1	0.9	0.9	86*	18
COc1ccccc1-n1ccnc1SCC(=O)NCc1ccco1	-14	-1	1	1.1	-3	-13
Cc1onc(-c2ccccc2Cl)c1C(=O)Nc1nnc(-c2cccc([N+](=O)[O-])c2)s1	-42	7	1.1	1.1	0	64*
O=C(O)CC1(CC(=O)Nc2ccc3sccc3c2)CCCCC1	-1	·	·	·	·	·
O=C(C1=C[C@H](C2CCCCC2)C[C@H](OCCCCO)O1)N1CCN(Cc2ccccc2)CC1	6	-3	0.8	0.9	59*	17
CCOC(=O)c1c(C)n(CC(O)CN(CC)CC)c2cc(Br)c(OC)cc12 (stereo not drawn)	-26	15	1.1	1.1	89*	-8
O=C(NCCN1CCN(Cc2ccccc2Cl)CC1)Nc1ccccc1	-18	-4	1	0.9	82*	0
CCOc1cc(CNCCCN2CCOCC2)ccc1OCC(=O)Nc1cccc2ccccc12	0	·	1.1	1.1	100*	-8
COc1cc(/C=N/NC(=O)COc2c(C)cc([N+](=O)[O-])cc2C)ccc1OC(=O)c1ccccc1	-50	7	0.9	1	99*	14
CCCS(=O)(=O)c1c(S(=O)(=O)CCC)c2cc(CC)ccn2c1C(=O)OC	-39	-5	1	1	16	70*
O=C(Nc1nc2ccccc2s1)c1cccc(S(=O)(=O)N2CCc3ccccc32)c1	-37	0	·	·	·	·
C/C(=N\Nc1cccc2cccnc12)c1ccc(C)cc1	21	1	2.1*	1.6	-1	74*
CSc1ccc(C2c3[nH]c4ccccc4c3CCN2C(=O)c2cc(C)n(C)n2)cc1 (stereo not drawn)	-85	·	0.8	0.8	43	45
CCN(CC)CCNc1ncnc2c1sc1nc(N3CCCC3)c3c(c12)CC(C)(C)OC3	-20	·	0.9	0.9	100*	3
SMILES	m-calpain inh	Rad51 HR inh	PMI act satM6P	PMI act	Lmaj promast	WT yeast gro inh
CCOC(=O)C1=C(CNC(C)(C)CC(C)(C)C)NC(=O)NC1c1cccc([N+](=O)[O-])c1 (stereo not drawn)	61*	-5	0.9	0.9	31	9
CNS(=O)(=O)c1cc(OC)c(OC)cc1CC(=O)OC	-4	-17	1.1	1.1	-4	9
CN(NS(=O)(=O)c1ccc(Br)cc1)c1nc(C(F)(F)F)nc2ccccc12	34	-9	0.9	1	13	77*
Cn1c(=O)c2c(nc(N3CCCCCC3)n2Cc2cccc3ccccc23)n(C)c1=O	3	·	0.9	0.8	35	81*
CC(C)N1C(=O)CCN(C=O)c2ccccc21	-22	-1	1	1	2	-14
CC(C)c1ccc(Nc2nc(NCc3ccco3)nc(N3CCOCC3)n2)cc1	15	12	0.8	0.8	42	58*
CC(=O)Nc1ccc(CN2CCN(C3CCCCC3)C(CCO)C2)cc1 (stereo not drawn)	-12	12	0.9	0.9	-3	4
Cc1ccc(Cc2cc(-c3ccc(C)cc3)n[nH]c2=O)cc1	41	·	·	·	·	·
COc1cc(/C=N/N(C)c2ccccc2)cc(Cl)c1O	-3	-5	0.8	0.7	-1	59*
CCOC(=O)[C@H]1O[C@@H]1C(=O)N[C@@H](CC(C)C)C(=O)NCCC(C)C	97*	-3	1.1	1	·	-3
CCCCN(CC)CCCNC(=O)c1csc2c1CCCCC2	-4	-30	1	1	87*	-14
CCOC(=O)C(=O)NNc1ccc(C)cc1	-13	1	2*	1.4	3	62*
O=C(Nc1ccon1)c1csc2c1CCCC2	-60	5	1	0.9	78*	13
COc1ccccc1/C=[N+](\[O-])C1SC(=S)N(C)C1(C)C (stereo not drawn)	-3	14	·	·	·	·
CCOC(=O)c1c(C)nn(-c2ccc(NC(=O)CSCC(=O)O)cc2)c1C	-16	12	·	·	·	·
COc1ccc(NC(=O)c2cc(OC)c(OC)c(OC)c2)cc1S(=O)(=O)N1CCCCC1	-29	-22	1	1.1	15	-15
COCCn1c(C)cc(C2=NNC(=Nc3ccc(Cl)cc3Cl)SC2)c1C	-21	-6	1.7	1.2	4	43
S=c1[nH]ccn1-c1c(Cl)cccc1Cl	-9	-4	·	·	·	·
CCOC(=O)CNS(=O)(=O)c1cc(-c2nnc(Nc3ccc4c(c3)OCO4)c3ccccc23)ccc1C	-86	5	0.8	0.7	55*	-4
COc1ccc(Br)cc1/C=N/NC(=O)c1nc(-c2ccccc2)n2c1CCCCC2	-66	7	0.8	0.9	46	37
COc1cc(CNCc2cccnc2)ccc1OCC(=O)NC1CCCCC1	9	-1	1.3	1.3	86*	2
CCC(=O)NC(NC(=S)Nc1cccc2cccnc12)C(Cl)(Cl)Cl (stereo not drawn)	8	-1	0.6	0.7	1	-6
CN(CC(O)COC(c1ccccc1)c1ccccc1)C1CCCCC1 (stereo not drawn)	26	3	1	1	19	13
COc1cc(CNCc2ccccn2)ccc1OCc1ccc(Cl)cc1Cl	-4	-2	1	0.9	99*	63
COC(=O)Cn1c(=O)cnc2ccccc21	-53	-3	1	1.1	-8	-9

Source: PubChem BioAssay
